In brackets after ≈: the same amount, converted by molar mass.
How the values were obtained:
Substrate solubility = format: physicochemical; conditions: assay buffer, pH 9
rat mEH [1] = target: T1, rat mEH (Rattus norvegicus, UniProt P07687); assay: High throughput screening end-point assay with 11, rat mEH; format: biochemical; conditions: average, n = 4 for each enzyme, 30 min end-point
T1 sequence (P07687 1-455): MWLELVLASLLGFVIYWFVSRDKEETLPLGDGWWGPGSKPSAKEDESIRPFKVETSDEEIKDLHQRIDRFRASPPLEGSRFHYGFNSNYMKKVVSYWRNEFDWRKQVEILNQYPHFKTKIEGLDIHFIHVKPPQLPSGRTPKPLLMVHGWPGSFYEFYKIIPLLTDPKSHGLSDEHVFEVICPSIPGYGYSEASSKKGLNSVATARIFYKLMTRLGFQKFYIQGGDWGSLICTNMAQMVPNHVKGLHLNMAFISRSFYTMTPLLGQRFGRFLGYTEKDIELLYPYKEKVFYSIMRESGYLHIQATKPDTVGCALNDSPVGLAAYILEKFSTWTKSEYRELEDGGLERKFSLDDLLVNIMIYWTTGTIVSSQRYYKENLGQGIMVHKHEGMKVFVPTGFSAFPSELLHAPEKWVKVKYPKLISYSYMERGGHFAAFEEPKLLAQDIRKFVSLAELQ
In short: (§1)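 End-point screen of a pesticide library at 10 μM final. Recombinant partially purified enzyme (human 1.6, rat 0.5 μg/mL final) in 100 mM Tris/HCl pH 8.5 with 0.1 mg/mL BSA, preincubated with compounds 5 min at 30°C. Substrate added to 25 μM, then 30 min at room temperature in the dark before fluorescence reading (ex 330/em 465 nm). Buffer-only background and full-activity control wells; duplicate averages.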

rat mEH [2] = target: T1, rat mEH; assay: Specific activity of rat mEH for absorbent/fluorescent substrates; format: biochemical; conditions: [S] 50 μM, pH 9.0, 37°C, fluorescent substrates
In short: (§2)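 Partially purified recombinant enzyme (0.5–80 μg/mL final) in 100 mM Tris/HCl pH 9.0 with 0.1 mg/mL BSA, preincubated 5 min at 37°C. Substrate added at 50 μM final from 5 mM DMSO stock; buffer-only wells gave background. Read kinetically for 5 min: 4-nitrophenol at 450 nm, or fluorescence (coumarin ex 355/em 450; naphthaldehyde ex 330/em 465). Signals converted via standard curves (0.005–0.5 μM); 8 replicates.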

human mEH [3] = target: T2, human mEH (Homo sapiens, UniProt P07099); assay: Assay conditions optimization with substrate 11, human mEH; format: biochemical
T2 sequence (P07099 1-455): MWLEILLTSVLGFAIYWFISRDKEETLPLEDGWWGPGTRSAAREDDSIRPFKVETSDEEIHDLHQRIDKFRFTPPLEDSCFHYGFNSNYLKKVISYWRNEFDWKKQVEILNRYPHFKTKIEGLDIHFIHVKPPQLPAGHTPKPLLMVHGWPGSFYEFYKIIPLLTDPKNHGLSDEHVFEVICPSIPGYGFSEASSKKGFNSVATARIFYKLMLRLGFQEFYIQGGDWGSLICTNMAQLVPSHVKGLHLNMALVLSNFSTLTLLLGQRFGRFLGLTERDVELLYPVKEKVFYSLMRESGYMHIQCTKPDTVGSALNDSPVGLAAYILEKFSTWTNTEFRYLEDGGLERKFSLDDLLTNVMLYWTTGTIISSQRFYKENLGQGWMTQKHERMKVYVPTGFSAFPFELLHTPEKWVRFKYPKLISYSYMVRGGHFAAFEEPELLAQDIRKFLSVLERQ
In short: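 Recombinant human mEH from baculovirus, partially purified. Enzyme titrated at 0–10 μg/mL final against 25 μM fluorogenic glycidyl carbonate substrate, in 0.1 M Tris/HCl pH 9.0 with 0.1 mg/mL BSA at 37°C, followed over 30 min. Then 1.6 μg/mL enzyme with substrate compared across six buffers (three pH values) at 30 and 37°C over 10 min, against enzyme-free background. 6-Methoxy-2-naphthaldehyde read at ex 330/em 465 nm.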

human mEH [4] = target: T2, human mEH; assay: Kinetic constants determination, human mEH; format: biochemical; conditions: lower than for cSO
Background = format: physicochemical
In short: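 Enzyme-free control wells held Tris/HCl (100 mM, pH 9.0, 0.1 mg/mL BSA), preincubated 5 min at 37°C. Substrate was added from a 5 mM DMSO stock working solution to 50 μM final, and product was read kinetically for 5 min. Read-out was 4-nitrophenol absorbance at […] fluorescence (ex 355/em 450 or ex 330/em 465 nm). Signals were converted to molar amounts via 0.005–0.5 μM standard curves; 8 replicates.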

human mEH [5] = target: T2, human mEH; assay: Specific activity of human mEH for absorbent/fluorescent substrates; format: biochemical; conditions: [S] 50 μM, pH 9.0, 37°C, fluorescent substrates
In short: as §2

rat mEH [6] = target: T1, rat mEH; assay: Kinetic constants determination, rat mEH; format: biochemical; conditions: greater
human mEH [7] = target: T2, human mEH; assay: High throughput screening end-point assay with 11, human mEH; format: biochemical; conditions: average, n = 4 for each enzyme, 30 min end-point
In short: as §1

[8] = HmEH 1.6 μg/mL, 25 μM 11, Tris/HCl pH 9.0, 37°C

For COc1ccc2cc(C(C#N)OC(=O)OCC3CO3)ccc2c1 (centres unmarked) [compound 11, Cyano(6-methoxynaphthalen-2-yl)methyl (oxiran-2-ylmethyl) Carbonate], the solubility (Substrate solubility) was roughly 50 µM (≈ 15.7 µg/mL), the “S/N of HTS assay” value (rat mEH [1]) was greater than 30 and the “Z' of HTS assay” value (rat mEH [1]) was 0.69 ± 0.03. For the same compound, the “Rat mEH S/B” value (rat mEH [2]) was 5, the “Rat mEH S/N” value (rat mEH [2]) was 48 and the “Rat mEH Spec. act.” value (rat mEH [2]) was 68 ± 4 nmol/min/mg. The “Rat mEH Z'” value (rat mEH [2]) was 0.73, the “signal to background ratio (S/B)” value (human mEH [3]; [8]) was “≈ 3” and the “signal to noise ratio (S/N)” value (human mEH [3]; [8]) was “≈ 40”. The “decrease of catalytic activity of human mEH on reducing temperature” value (human mEH [3]; incubation temperature from 37 to 30 °C, all buffers tested, 25 μM 11) was “≈ 30%”, the “KM relative to cSO, human mEH” value (human mEH [4]) was roughly 40 fold and the “reduction of background hydrolysis on reducing pH” value (Background; Tris/HCl, pH reduced from 9.0 to 8.5, 25 μM 11) was “≈ 30%”. The background hydrolysis (Background; [S] 50 μM, Tris/HCl 100 mM pH 9.0, 0.1 mg/mL BSA, 37°C, fluorescent substrates) was 0.018 ± 0.003 nmol/min, the “reduction of background hydrolysis on reducing temperature” value (Background; incubation temperature from 37 to 30 °C, 25 μM 11) was “at least 50%” and the “Human mEH S/B” value (human mEH [5]) was 4. The “Human mEH Spec. act.” value (human mEH [5]) was 25 ± 2 nmol/min/mg, the “Human mEH Z'” value (human mEH [5]) was 0.66 and the “VM/KM relative to cSO and 9, rat mEH” value (rat mEH [6]) was 10 fold. The “S/N of HTS assay” value (human mEH [7]) was greater than 30 and the “Z' of HTS assay” value (human mEH [7]) was 0.69 ± 0.03.

— article PMC3090455 (Analytical biochemistry, 2011)
